Screens deposited in PubChem BioAssay by several laboratories.
Efflux pump inh = inhibitors of Candida antifungal efflux pumps expressed in yeast; S. cerevisiae Candida pump triplex, Nile Red efflux; inhibition, % at 10 µM; AID 485275; 330,000 compounds, 0.44% hits;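 active means plate passing quality check with inhibition over a set limit, or well fluorescence over plate mean plus 4 SD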;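 further: Nile Red retained in pooled yeast measured as flow cytometry median fluorescence; higher means more Nile Red kept so more efflux inhibition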
AI-2 QS mod = modulators of Vibrio harveyi AI-2 quorum sensing system; Vibrio harveyi JMH597 AI-2 luminescence/OD600 ratio, 9 h; hits give low values; strain lacks LuxN and CqsS sensors; 0 = neutral-control median; 300,000 compounds, 0.4% hits; AID 2094; activity change, % at 7.5 µM; in the data active means activity change below about -75%, passing the limit was not always enough; inconclusive means no clear call, values can overlap the other calls;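 further: luminescence divided by OD600 gain over 9 h not by final OD600 alone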
PolyA inh = blocks polyadenylation in yeast reporter cells; S. cerevisiae SKY197-pL101 polyadenylation reporter, beta-gal luminescence; efflux-impaired pdr1/pdr3 knockout yeast; score 100 = 6 SD above DMSO; activity score, % at 12 µM; 300,000 compounds, 0.02% hits;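 active means lowest replicate activity score at least 50, where 100 means six control SD above control mean; inconclusive means lowest score under 50 but half or more replicates reach 50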;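 further: yeast exposed to compound for 9 h at 30 °C; higher score means more reporter readthrough which indicates perturbed polyadenylation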
T cruzi repl = blocks replication of Trypanosoma cruzi; T. cruzi beta-gal in NIH3T3, luminescence, 90 h; inhibition, % (no concentration beside the values); 300,000 compounds, 1.4% hits;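 active means mean inhibition across valid replicates above about 55%, limit read from the data; inconclusive means mean below that limit but half or more replicates reach it; inactive means mean below it, under half of replicates reach it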;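 further: signal also drops with host cell toxicity which is not excluded here; higher percent means less beta-gal luminescence so fewer parasites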
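Assay system: NIH/3T3 host cells with β-galactosidase reporter T. cruzi; input: 5,000 host fibroblasts per well; compound: single 50 nL compound addition per well in DMSO; timing: ≥90 h infection period, 3 h prior cell attachment; measured by: GalScreen β-gal luminescence, detergent lysis, 60 min; evaluation: percent inhibition of parasite-derived β-gal signal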
HDAC3 inh = blocks human histone deacetylase 3; 320,000 compounds, 0.15% hits; AID 2718; O15379; inhibition, % at 8.3 µM; recombinant HDAC3, fluorogenic peptide/trypsin coupled, fluorescence; in the data active means inhibition above about 26%, passing the limit was not always enough; inconclusive means no clear call, values can overlap the other calls
Target sequence (O15379 whole entry, looked up): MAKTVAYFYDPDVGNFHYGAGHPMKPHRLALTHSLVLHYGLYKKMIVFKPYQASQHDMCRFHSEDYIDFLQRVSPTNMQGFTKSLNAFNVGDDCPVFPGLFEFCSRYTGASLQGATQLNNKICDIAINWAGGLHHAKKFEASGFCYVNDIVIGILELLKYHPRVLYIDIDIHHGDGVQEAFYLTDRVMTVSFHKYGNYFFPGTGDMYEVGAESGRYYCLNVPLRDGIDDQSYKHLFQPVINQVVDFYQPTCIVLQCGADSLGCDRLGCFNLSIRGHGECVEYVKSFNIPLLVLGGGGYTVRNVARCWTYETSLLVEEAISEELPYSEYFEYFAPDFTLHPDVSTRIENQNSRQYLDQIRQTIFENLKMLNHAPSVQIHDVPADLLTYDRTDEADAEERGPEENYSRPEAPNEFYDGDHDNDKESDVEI
Large screens that a line does not name were inactive. This is a sample that favours compounds with a hit; in the whole collection about 2.2% have one here.

CN1CCN(c2ccccc2NC(=O)c2ccc(-c3ccc(Cl)cc3Cl)o2)CC1	T cruzi repl 55.3
O=C(Nc1cccc(N2CCCC2)c1)c1cccs1	T cruzi repl 57.4
CCN(CC)CCCOC(=O)c1ccc(OC)cc1O	T cruzi repl 84
CCOc1ccc2nc(NC(=O)C3CCN(c4cnccn4)CC3)sc2c1	T cruzi repl 61
Cc1ccc(-c2c[n+](CC(=O)OCc3ccccc3)c3n2CCC3)cc1	none
CN1CCN(CCCNC(=O)c2ccc(/C=C3\Sc4ccccc4N(Cc4ccccc4F)C3=O)cc2)CC1	T cruzi repl 68.6 (no result: Efflux pump inh, HDAC3 inh)
CCC(C)c1ccc(O)c(NC(=S)NC(=O)c2cccnc2)c1 (stereo not drawn)	none
Cc1ccc2nc(Cl)c(CNCc3ccccc3)cc2c1	AI-2 QS mod -81.9
CN(C)c1ccc(/C=N/NS(=O)(=O)c2ccc(Br)cc2)cc1	AI-2 QS mod -92
COC(=O)c1ccccc1-c1c2ccc(=N)cc-2oc2cc(N)ccc12	Efflux pump inh 116 (no result: AI-2 QS mod, PolyA inh, T cruzi repl)
CC(C)c1ccc(NC(=S)NNC(=O)c2cccs2)cc1	none
N#Cc1c2ccc(OCC(=O)NCc3ccco3)cc2n2ccccc12	none
COC(=O)c1ccccc1NC(=O)CSc1nc2ncccc2[nH]1	none
Cc1sc2cc3c(c(C(=O)c4ccccc4)[n+]2c1C)-c1cccc2cccc-3c12	T cruzi repl 73.8
COC(=O)CCSc1nc(N2CCOCC2)c2c(c1C#N)CC(C)(C)OC2	none
NC(=O)N/N=C/c1ccc(-c2cccc(C(F)(F)F)c2)o1	none
N#C/C(=C\c1cccnc1)C(=O)Nc1ccc(O)cc1F	none
Cc1cccc(NC(=O)C2CCN(C(=O)N3CCOc4ccccc43)CC2)c1C	none
Cc1cc(C)cc(OCC(=O)O/N=C(\N)c2ccccn2)c1	AI-2 QS mod inconclusive
COc1ccc2[nH]c3c(NCCC4=CCCCC4)ncnc3c2c1	T cruzi repl 87.2 (no result: Efflux pump inh, HDAC3 inh)
COC(=O)c1ccc(CN2CCN(CCC(C)C)C(CCO)C2)cc1 (stereo not drawn)	none
N#Cc1c2ccc(O)cc2n2ccccc12	T cruzi repl 65
COc1ccc(C(=O)Nc2ncc3c(n2)CC(C)CC3=O)cc1 (stereo not drawn)	T cruzi repl 63.9
Cc1ccc(-c2csc(NC(=O)c3ccc([N+](=O)[O-])o3)n2)cc1	AI-2 QS mod -158.2, T cruzi repl 69.6
O=C(NC1CCCCC1)c1cc(C2CC2)nn1-c1ccccc1	none (no result: AI-2 QS mod, PolyA inh, T cruzi repl, HDAC3 inh)
O=C1c2cccc3cccc(c23)C(=O)N1CCN1CCN(CC(O)COc2ccc3ccccc3c2)CC1 (stereo not drawn)	none
CCC(=O)N1CCN(c2ccccc2NC(=O)c2ccc([N+](=O)[O-])o2)CC1	none
CCCCCCSc1ccc(-c2nc3ccc(C)cn3c2NCc2ccccc2)cc1	none
CCC(NC(=O)c1ccc([N+](=O)[O-])cc1[N+](=O)[O-])c1ccccc1 (stereo not drawn)	T cruzi repl 58
COc1ccc(NS(=O)(=O)N2CCOCC2)cc1	none
Cc1ccc(NCc2ccc(C)s2)cc1	T cruzi repl 71
COC(=O)C1=NNC2(c3ccc(Cl)cc3)C(=O)N(c3ccccc3)C(=O)C12 (stereo not drawn)	HDAC3 inh 34.1
CC(=O)c1c(N)c(C#N)c(C)n1-c1ccc(Br)cc1	none
O=C(C1=C[C@H](c2ccc3c(c2)OCO3)C[C@H](OCCCCO)O1)N1CCN(Cc2ccc3c(c2)OCO3)CC1	none
Cc1ccc(CNC(=O)COc2ccc(C(=O)c3ccc(F)cc3)cc2)cc1	none
O=C(O)c1ccc(N/N=C/c2ccc(-c3ccccc3Cl)o2)cc1	AI-2 QS mod -95
CC1CCCCN1S(=O)(=O)c1ccc(C(=O)Nc2ccccc2-c2nc3ccccc3[nH]2)cc1 (stereo not drawn)	none
COc1ccc2[nH]c(C(=O)NCc3ccccc3)c(C)c2c1	none
Cc1cc(C)nc(NS(=O)(=O)c2ccc(NC(=O)CCN3C(=O)c4ccccc4C3=O)cc2)n1	none
Cc1ccccc1-c1ccc(CN2CCN(C)C(CCO)C2)cc1 (stereo not drawn)	T cruzi repl 58.5
C/C(=N\Nc1nc2ccccc2[nH]1)c1ccc2c(c1)OCO2	T cruzi repl 78.4
COc1cccc(CN(C)CC2CCCN(CCc3ccccc3C)C2)c1 (stereo not drawn)	T cruzi repl 55
COCCN1CCN(C(=O)c2cc(COc3ccc(F)cc3F)on2)CC1	none
